Only a selection was taken, and hits are over-represented in it overall.
Insulin prom act – TRM-6 insulin promoter activation; 130,000 compounds, 0.81% hits; activation, % at 2 µM; AID 1296; TRM-6 cells, insulin promoter eGFP reporter, imaging; plate-scaled: unstimulated 0, stimulated control 100;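 active = activation at 2 µM above a set limit, confirmed on inspection of the cell images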;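 also: share of cells whose green reporter signal exceeds an intensity cutoff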
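System: human fetal islet-derived TRM-6 cells with tamoxifen-inducible insulin promoter–eGFP reporter; input: seeding density of 1,000 cells per well; buffer or medium: Low-glucose (5.5 mM) medium with tamoxifen; incubation: compound exposure 48 h, 37 °C; measured by: high-content imaging of fixed cells with Hoechst nuclear stain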
Active calls of the source: *; [ ] = another dose, or the depositor's remark.

SMILES	Insulin prom act
CCc1nnc(NC(=O)C2COc3ccccc3O2)s1 (stereo unspecified)	-5.4
CO/N=C/C(C#N)c1ncc(C(F)(F)F)cc1Cl (stereo unspecified)	-8.9
CC(=O)Nc1ccc(NC(=O)C(C)OC(=O)c2ccc(C)s2)cc1 (stereo unspecified)	0.0
O=C(CCCOc1ccc(Cl)cc1)Nc1cccc(C(=O)O)c1	5.9
O=C(CN1CCSc2ccccc21)NCCCc1ccccc1	7.1
Cc1cccc(NC(=O)CSc2nc3ccccc3o2)c1	-3.6
Cc1ccc(N2C(=O)N(CC(=O)Nc3cc(C)cc(C)c3)C(=O)C2C)cc1 (stereo unspecified)	0.0
CCN(CC)c1ccc2c(C)c(-c3ccc(N)cc3)c(=O)oc2c1	-1.8
Cc1cccc(NC(=O)CSc2nnc(Cn3nnc(-c4ccccc4)n3)n2-c2ccccc2)c1	-3.2
Cc1ccc(S(=O)(=O)N2CCC(C(=O)NCc3ccccc3Cl)CC2)cc1	91.4*
COC(=O)c1ccc(OC)c(CSc2nnc(-c3ccc(C(C)(C)C)cc3)o2)c1	508.3*
O=C(O)CCC(=O)Nc1ccc(Br)c(Cl)c1	-2.3
COCCNC(=O)C(=O)NCCN1CCOCC1	493.8*
Cc1ccc(SC(C)C(=O)Nc2ncn[nH]2)cc1 (stereo unspecified)	7.7
O=C1Cn2c(nc3ccccc32)N1c1cccc(C(F)(F)F)c1	0.0
CCCN(Cc1cc2cc(C)ccc2[nH]c1=O)C(=O)c1cccc(OC)c1	196.8*
CCN(CC)CC(=O)N1c2ccccc2Sc2ccc(Cl)cc21	262.2
CN(CC(=O)N1CCCC1)S(=O)(=O)c1ccc(Cl)cc1	6.5
CCN(c1ccccc1)S(=O)(=O)c1ccc(C(=O)NCCCn2ccnc2)cc1	9.1
CC(C)(C)c1ccc(/C=C2\Oc3cc(OC(=O)N4CCOCC4)ccc3C2=O)cc1	3.4
O=C1/C(=C/c2ccc(F)cc2)CCC1C1CCCC1 (stereo unspecified)	441.7*
O=C(c1cccc(NS(=O)(=O)c2cccc([N+](=O)[O-])c2)c1)N1CCOCC1	0.0
O=C(N/N=C/c1ccco1)c1ccn[nH]1	7.7
O=C1C(=Cc2cccs2)C(=O)c2ccccc21	-6.9
O=S1(=O)N=C2CCCCCN2C(c2ccc(Cl)cc2)N1 (stereo unspecified)	5.6
SMILES	Insulin prom act
CCOC(=O)C1=C(CSc2nc(C)cc(C)c2C#N)OC(N)=C(C#N)C1c1ccccc1 (stereo unspecified)	2.7
O=C(Nc1ccccc1C(=O)NCc1ccco1)NC1CCCCC1	-9.7
Cc1cc(S(=O)(=O)Nc2ccc3ccccc3c2)c(C)s1	3.8
Cc1ccc(C(=O)N/C(=C/c2cccs2)C(=O)NCCc2c[nH]c3ccccc23)cc1	146.9
CN1CCC(=NNC(=O)CN(c2ccc(Oc3ccccc3)cc2)S(C)(=O)=O)CC1	454.5*
O=C(CCc1ccc(Oc2cc([N+](=O)[O-])cc([N+](=O)[O-])c2)cc1)NC1CCCC1	2.8
O=C(CCCC(=O)NCC1CCCO1)NCC1CCCO1 (stereo unspecified)	256.5*
COc1ccccc1OCCn1c(=O)n(C)c2ccccc21	0.0
CCn1c(CC(=O)Nc2ccccc2)nnc1SCC(=O)Nc1ccccc1C(=O)OC	-8.3
Cc1ccccc1CN1CCN(CC2CC3C=CC2C3)CC1 (stereo unspecified)	4.2
COC(=O)c1cc2ccsc2n1CC(=O)Nc1cc(Cl)ccc1OC	0.0
CCCN(Cc1cc2cc(C)ccc2[nH]c1=O)S(C)(=O)=O	-91.7
N#C/C(=C\C1=C(N2CCOCC2)C(=C/c2cccc([N+](=O)[O-])c2)/CC1)C(=O)Nc1ccccc1F	614.3*
Cc1ccc(C(=O)NC(=S)Nc2ccccc2N2CCCC2)cc1[N+](=O)[O-]	0.0
O=C(/C=C/c1ccco1)NC(=S)Nc1cc(C(F)(F)F)ccc1N1CCOCC1	211.1*
CCN1C(=O)CC(C(=O)OC)=C1C	5.9
O=C(CC1CC2CCC1C2)OCC(=O)c1c[nH]c2ccccc12 (stereo unspecified)	-5.7
CCCCC(CC)Cn1c(O)c(/C=C2\C=NN=C2c2ccccc2)sc1=S (stereo unspecified)	6.1
CCc1nnc(NC(=O)c2nc3nc(C)cc(C)n3n2)s1	-5.5
Cc1ccc(N(C(=O)c2ccccc2Cl)C2=NC(C)CS2)c(C)c1 (stereo unspecified)	3.6
CS(=O)(=O)N(CC(=O)NCCSCc1ccccc1)c1ccc2c(c1)OCO2	203.7*
O=C(Cc1ccc(-n2c(=O)c3ccccc3n(Cc3cccc([N+](=O)[O-])c3)c2=O)cc1)NCC1CCCO1 (stereo unspecified)	-6.5
CCCCN1C(=O)C(O)(CC(=O)c2c(C)coc2C)c2ccccc21 (stereo unspecified)	2.3
Cc1ccc(S(=O)(=O)N2CCN(C(=O)COc3ccc(NC(=O)c4ccco4)cc3)CC2)cc1	106.7
CCOC(=O)C1CCCCN1Cc1cccc(F)c1 (stereo unspecified)	-6.5
